Source: PubChem BioAssay (several laboratories)
NPY Y2 blocker – NPY-Y2 receptor antagonists, primary screen, cell-based; Neuropeptide Y receptor type 2 (Homo sapiens), P49146; NPY-Y2 expressing cells, antagonist mode; 140,000 tested, 0.99% active; inhibition, % at 2.7 µM; in the data active = inhibition above about 17%
Target sequence (P49146 whole entry, looked up): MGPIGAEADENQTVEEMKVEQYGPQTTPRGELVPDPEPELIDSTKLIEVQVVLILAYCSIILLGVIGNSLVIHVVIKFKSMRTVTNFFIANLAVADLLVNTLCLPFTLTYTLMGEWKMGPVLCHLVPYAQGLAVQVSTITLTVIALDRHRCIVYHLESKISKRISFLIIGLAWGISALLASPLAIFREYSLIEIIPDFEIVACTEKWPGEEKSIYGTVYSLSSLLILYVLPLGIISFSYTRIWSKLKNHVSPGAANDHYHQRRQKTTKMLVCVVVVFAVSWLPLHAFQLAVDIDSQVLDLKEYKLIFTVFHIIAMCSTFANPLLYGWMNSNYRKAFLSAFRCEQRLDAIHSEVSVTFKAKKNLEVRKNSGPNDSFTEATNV
TbHK1 inh – Trypanosoma brucei hexokinase 1 inhibitors, primary screen, biochemical, G6PDH-coupled NADH absorbance, MLSCN library; hexokinase 1 [Trypanosoma brucei]; recombinant TbHK1, G6PDH-coupled NADH A340; inhibition, % at 10 µM; 220,000 tested, 0.11% active; AID 1430, 2008;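 active = inhibition of 50% or more in the single-dose primary screen; inactive = inhibition below 50%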
Calpain2 inh – inhibitors of pig calpain II, primary screen, biochemical, fluorogenic peptide substrate, 1536-well; purified calpain II, 30 min; inhibition, % at 16 µM; 220,000 tested, 0.37% active; AID 1236, 2008;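 active = inhibition above about 50%, limit read from the data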
NPY2 pot ag – NPY-Y2 potentiators or agonists, primary screen, cell-based | Neuropeptide Y receptor type 2 (Homo sapiens), P49146 | cells expressing NPY-Y2, potentiator/agonist read-out | activation, % at 3.6 µM | 220,000 tested, 0.45% active | AID 1359, 2008; in the data active = activation above about 27%;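 also: cells stimulated with NPY near EC25 plus isoproterenol at EC100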
NPY-Y1 antag – NPY-Y1 receptor antagonists, primary screen, cell-based; HEK293-CNG Y1 cells, membrane potential fluorescence; NPY at EC95, then isoproterenol; inhibition, % at 3.6 µM; 200,000 tested, 1% active; AID 1040, 2008;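 active = inhibition above the campaign mean inhibition of all tested compounds plus 3 SD, cut at about 20% in these data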
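Benchmarks – high control isoproterenol alone, low control NPY with isoproterenol · Material – HEK293 Y1/CNG channel cell line · Times – dye 3 h, compound 60 min room temperature, stimulation 45 min · Probe or stimulus – NPY (25 nM), isoproterenol (1 µM), Ro 20-1724 (25 µM) · Evaluation – % inhibition of NPY effect · Signal – fluorescence, membrane potential probe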
NPY-Y1 PAM-ag – NPY-Y1 receptor potentiators or agonists, primary screen, cell-based | Neuropeptide Y receptor type 1 (Homo sapiens), P25929 | NPY-Y1 expressing cells, potentiator/agonist activation | activation, % at 3.6 µM | 220,000 tested, 0.37% active | AID 1304, 2008; in the data active = activation above about 33%, passing the limit was not always enough;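 also: cells stimulated with NPY at EC10 then isoproterenol at EC100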
Numbers stand for hits; – = inactive; · = no result given. Only some compounds are listed: those with a hit (about 2.3% of all), similar ones and a draw of the others.

SMILES | NPY Y2 blocker | TbHK1 inh | Calpain2 inh | NPY2 pot ag | NPY-Y1 antag | NPY-Y1 PAM-ag
CCn1ccnc1[C@@H]1C[C@H]2CN(c3ccccc3OC)C(=O)[C@]23CCCN13 | · | – | – | – | – | –
CC1(C)CC2(CC(c3ccccc3)c3ccc(O)cc3O2)NC(=S)N1 (configuration not stated) | · | – | – | – | – | –
Nc1c2ccccc2nc2ccccc12 | · | – | – | 51 | · | 64
CCC(=O)N1CCN(c2ccccc2NC(=O)c2cccc(C)c2)CC1 | – | – | – | – | – | –
O=c1cc(-c2ccccc2Cl)oc2c(NS(=O)(=O)c3cc(Cl)cc(Cl)c3O)ccc(O)c12 | – | – | – | 40.7 | – | 56.0
O=C(Nc1ccc(S(=O)(=O)Nc2ccc(F)cc2)cc1)c1ccc(CN2CCOCC2)cc1 | · | – | – | – | – | –
COc1ccc(/C=C/CN2CCCC(CO)(Cc3cccc(Cl)c3)C2)cc1 (configuration not stated) | · | – | – | – | – | –
Cc1csc2nc(CSc3nc4ccccc4o3)c(Br)n12 | – | – | – | – | 23 | –
CCCOC(=O)c1ccc(NC(=O)c2ccccc2OC)cc1 | · | – | – | – | 21 | –
Cc1ccc(NC(=O)CN2C(=O)/C(=C3\SC(=S)N(C4CCS(=O)(=O)C4)C3=O)c3ccccc32)cc1 (configuration not stated) | – | – | 67 | – | – | –
COc1ccc(C(CNC(=O)c2cc3ccccc3cc2OC)N2CCCC2)cc1 (configuration not stated) | 18 | – | – | – | 28 | –
Cn1cnnc1SCc1ccccc1Br | – | – | – | 80 | – | 108
Cc1cc(N2CCN(C)CC2)nc2ccc(NC(=S)NCc3cccs3)cc12 | · | – | – | – | – | –
CC(O)CNCCNCc1c(OCc2ccccc2)ccc2ccccc12 (configuration not stated) | 38 | – | – | – | 96 | –
COC(=O)c1cc2c(ccn2-c2ccc(F)cc2)n1CC(=O)N1CCN(C(=O)c2ccco2)CC1 | – | – | – | – | – | –
COc1cc(S(=O)(=O)N(Cc2ccccc2)Cc2ccccn2)ccc1-n1cnnn1 | – | – | – | – | – | –
CCN(CC)S(=O)(=O)c1ccc2oc(C(=O)NCc3ccc(C)cc3)c(C)c2c1 | – | – | 63 | – | – | –
O=C1CC(=O)N2N=C(c3ccc([N+](=O)[O-])cc3)SC2=N1 | – | – | – | – | – | –
CCc1cc2c(=O)c(-c3nc(C)cs3)c(CCCC(=O)O)oc2cc1O | · | – | – | – | – | –
CCCc1ccc(OC(=O)c2ccc(O)cc2Cl)cc1 | · | – | 62.2 | – | – | –
COc1ccccc1CNCC(O)(c1ccc(Cl)cc1)c1ccc(Cl)cc1 | 21 | – | – | – | 21 | –
O=C(O)CC12CSc3[nH]c(=O)sc3C1c1ccccc1OC2=O (configuration not stated) | – | – | 54.2 | – | – | –
COc1cc(-c2cc(C(=O)NN3CCN(C)CC3)c3ccccc3n2)cc(OC)c1OC | – | – | – | – | – | –
CCOC(=O)c1cnc(-n2nc(C)cc2C)nc1Nc1ccc(OC)cc1 | – | – | 54 | – | – | –
O=C(/C=C/c1cn(-c2ccccc2)nc1-c1cccs1)NCCN1CCOCC1 | · | – | – | – | · | –
SMILES | NPY Y2 blocker | TbHK1 inh | Calpain2 inh | NPY2 pot ag | NPY-Y1 antag | NPY-Y1 PAM-ag
Cc1cc2ccccc2c(=O)n1CC(=O)NCCC1=CCCCC1 | · | – | – | – | – | –
OCCC1CN(Cc2cccc(-n3cccn3)c2)CCN1Cc1ccccc1 (configuration not stated) | · | – | – | – | – | –
O=C(N[C@@H](Cc1ccccc1)C(=O)OCc1ccccc1)c1nc[nH]c1C(=O)N1CCN(c2ccccc2)CC1 | · | – | 51 | · | · | ·
N#C/C(=C1/C(=O)Nc2ccc(Br)cc21)c1ccccn1 | · | – | – | – | – | –
CCOc1ccccc1Cn1c(=O)oc2ccc(C)cc21 | – | – | – | – | – | –
CCOC(=O)C(=CNNc1cccc(Cl)c1)C(=O)OCC | · | – | – | 54 | · | 62
Cc1ccc(-c2cnc(NCc3cc4c(cc3[N+](=O)[O-])OCO4)n2C)cc1C | · | – | – | 88 | – | 102
